An excerpt weighted towards active compounds, which were near 4.6% of everything screened.
Mdm2 ligase inh = blocks human Mdm2 ubiquitin ligase activity. Q00987. AID 1230. cell-based MDM2 ubiquitination luciferase reporter, 2 h; 0 = plate control, 100 = twice control, blank-subtracted. 210,000 tested, 0.11% active. signal enhancement, % at 5 µM;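 active = signal enhancement of 30% or more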;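 note: luminescence tracks abundance of the self-degrading MDM2-luciferase fusion protein; higher signal means inhibition of MDM2 E3 ligase activity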
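Buffer or medium: Cells held in DMEM | Assay system: Stable mammalian line carrying autodegrading MDM2–luciferase fusion reporter | Quantity: 2000 cells/well | Times: 4 h settle plus 2 h compound, 37 °C | Doses: One concentration, 5 µM, with 0.2% DMSO | Technique: Luminescence with SteadyLite reagent, 15 min at room temperature | Benchmarks: Plate controls and plate blanks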
p97 ATPase inh = human p97 ATPase inhibition; 220,000 tested, 0.42% active; P55072; AID 1481; inhibition, % at 8 µM; recombinant p97 ATPase, Kinase-Glo ATP luminescence, 3 h; in the data active = inhibition above about 15%;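 note: 0% = DMSO vehicle and 100% = wells lacking enzyme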
Target sequence (P55072 whole entry, looked up): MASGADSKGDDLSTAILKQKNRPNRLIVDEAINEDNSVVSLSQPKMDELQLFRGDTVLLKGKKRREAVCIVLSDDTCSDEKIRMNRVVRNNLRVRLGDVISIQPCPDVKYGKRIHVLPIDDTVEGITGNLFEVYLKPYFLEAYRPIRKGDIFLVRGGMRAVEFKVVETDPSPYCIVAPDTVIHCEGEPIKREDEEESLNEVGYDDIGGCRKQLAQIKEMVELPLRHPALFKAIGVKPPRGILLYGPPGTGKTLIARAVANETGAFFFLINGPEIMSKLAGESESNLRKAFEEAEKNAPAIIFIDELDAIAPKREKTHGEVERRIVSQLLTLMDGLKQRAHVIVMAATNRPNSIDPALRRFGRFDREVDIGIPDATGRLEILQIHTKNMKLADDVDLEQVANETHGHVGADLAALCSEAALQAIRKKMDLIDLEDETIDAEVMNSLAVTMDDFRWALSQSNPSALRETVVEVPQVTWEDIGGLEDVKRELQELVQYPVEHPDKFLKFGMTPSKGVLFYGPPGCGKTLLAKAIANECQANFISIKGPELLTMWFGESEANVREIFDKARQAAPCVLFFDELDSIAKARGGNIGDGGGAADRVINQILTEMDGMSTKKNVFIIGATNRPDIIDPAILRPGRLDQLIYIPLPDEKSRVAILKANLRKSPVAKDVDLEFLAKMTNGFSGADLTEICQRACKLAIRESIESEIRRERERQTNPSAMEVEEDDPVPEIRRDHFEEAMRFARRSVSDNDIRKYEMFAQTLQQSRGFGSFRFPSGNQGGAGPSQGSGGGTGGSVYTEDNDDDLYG
STAT1 activator = activators of IFN-gamma induced STAT1 signaling. NIH 3T3 STAT1-luciferase reporter, luminescence; 100% = IFN-gamma alone, no compound. activation (% of control), % at 5.5 µM. 200,000 tested, 2.6% active. AID 932;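 active = activation above the screen-wide mean activation plus 3 SD, cut at about 130% in these data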;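 note: raw ratio to IFN-gamma control signal so 100% means no change and 0% no light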
APP 5'UTR act = APP 5'UTR luciferase reporter activation | SH-SY5Y APP 5'UTR luciferase reporter, luminescence; zero percent = DMSO vehicle wells | activation, % at 2 µM | 190,000 tested, 1% active | AID 1276;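 active = activation above a set limit, based on mean plus 3 SD of controls, cut at about 140% in these data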
NF-kB expr up = raises NF-kB expression in human neuronal cells; NF-kB reporter expression; active compounds read high; fold change at 12.5 µM; 190,000 tested, 1.6% active; AID 1239; in the data active = fold change above about 3.3
Wee1 stabilizer = inhibitors of human Wee1 degradation; reporter increase, % at 5 µM; P30291; 220,000 tested, 1.2% active; HeLa Luc-Wee1K328M stability, luciferase luminescence; 100% = proteasome inhibitor MG132 effect;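 active = activation above the mean of all tested compounds plus 3 SD, set per screening run, cut at about 8.8% in these data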;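 note: cells exposed to compound for 20 h before luminescence read; 0% = DMSO alone and 100% = MG132 at 30 µM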
Wee1 stab conf = human Wee1 degradation inhibition, confirmation | HeLa Luc-Wee1K328M degradation, luminescence; vehicle 0%, proteasome-blocked wells 100% | activation, % at 5 µM | shares compounds with Wee1 stabilizer | 1,100 tested, 4% active | AID 1410; in the data active = activation above about 8.9%
An asterisk follows results filed as active; · = no result shown.

SMILES	Mdm2 ligase inh	p97 ATPase inh	STAT1 activator	APP 5'UTR act	NF-kB expr up	Wee1 stabilizer	Wee1 stab conf
CCC(C)(C(=O)Nc1ccccc1C)N(C(=O)CNC(C)=O)c1ccccc1C (centres undefined)	7.3	-2.4	97.1	6.4	1.18	-1.8	·
Cn1ccnc1SCC(=O)Nc1nc2ccccc2s1	10.1	0.8	134.3*	26.5	0.88	13.6*	5.2
COC(=O)c1cccc(Nc2ncnc3sccc23)c1	-6.1	3.6	97.5	26.2	1.34	13.6*	-0.5
Cc1ccc(C(=O)N/N=C/C2=Cc3ccccc3OC2C)cc1 (centres undefined)	·	0.3	98.8	35.9	1.05	6.4	·
Cc1ccc(C)c(OCC(=O)NCC(C)C)c1C	0.3	1.3	97.1	-16.3	0.96	7.3	·
Cc1ccc(-c2csc(NC(=O)N3CCOCC3)n2)cc1	-10.3	0.9	118.9	18.4	1.68	7.3	·
N#Cc1ccc(CSc2nnc(Nc3ccccc3)s2)cc1	-45.3	-6.2	97.2	-11.9	1.08	0.6	·
Cc1ncoc1C(=O)Nc1ncc([N+](=O)[O-])s1	-48.9	-6.3	142.0*	78.2	2.44	13.9*	8.2
CCOC(=O)C1=C(N)N(c2cc(S(=O)(=O)N3CCOCC3)ccc2Cl)C(=O)C1	-1.7	-0.8	103.6	-2.6	1.36	2.0	·
Cc1cc(C)c(NC(=O)c2ccccc2C(=O)c2ccccc2)c(C)c1	1.0	0.4	95.5	12.8	1.33	0.9	·
Cc1ccc(-n2ncc(-c3nn[nH]n3)c2N)cc1	-4.8	4.3	·	·	·	-2.1	·
Fc1ccc(CSc2ccc(-c3ccco3)nn2)cc1	-13.9	1.1	127.3	38.0	2.07	11.8*	7.3
NC(N)=NS(=O)(=O)c1ccc(N)cc1	·	3.3	107.9	1.5	1.28	11.4*	1.3
Cn1cccc1/C=C1\SC(=Nc2ccccc2)NC1=O	-6.3	5.8	·	·	·	19.3*	13.5*
O=c1cc(NCc2ccccc2)nc2ccccn12	0.9	7.7	112.7	1.6	1.5	11.7*	-0.1
Cc1ccc(N(CC(=O)N/N=C/c2cc(C)n(-c3ccccc3C)c2C)S(C)(=O)=O)cc1	0.9	5.0	98.9	-2.2	0.96	11.5*	-0.6
CN1CCN(C(=O)c2cc3sc4ccccc4c3s2)CC1	-21.1	3.4	·	·	·	13.7*	0.7
CCOC(=O)C1=NNC2C(=O)N(Cc3ccccc3)C(=O)C12 (centres undefined)	-20.7	-3.2	·	·	·	2.5	·
Cc1noc(C(F)(F)F)c1C(=O)NNC(=O)c1ccccc1	-11.6	8.1	·	·	·	1.0	·
O=C(CSc1nc2[nH]ncc2c(=O)n1-c1ccccc1)N1CCCCCC1	-8.8	0.0	98.2	-7.7	1.09	11.5*	1.8
COC(=O)C(Cc1ccc(O)cc1)NC(=O)C(CC(=O)OC(C)(C)C)NC(=O)OC(C)(C)C (centres undefined)	18.4	2.4	106.6	-18.9	1.19	-2.3	·
NC(=O)C1(N2CCCCC2)CCN(S(=O)(=O)c2cc(Cl)sc2Cl)CC1	2.6	4.2	·	·	·	0.3	·
CCOC(=O)C(=Cc1c[nH]c2ccc(S(=O)(=O)N(C)C)cc12)C(=O)OCC	-3.8	-2.3	·	·	·	12.0*	0.8
O=C(Nc1c(S(=O)(=O)c2ccc(Cl)cc2)csc1Br)c1ccccc1Cl	-8.1	-0.5	·	·	·	-1.7	·
Cc1cc(=O)n2[nH]c(CCC(=O)O)nc2n1	-1.0	-5.1	·	·	·	-1.9	·
SMILES	Mdm2 ligase inh	p97 ATPase inh	STAT1 activator	APP 5'UTR act	NF-kB expr up	Wee1 stabilizer	Wee1 stab conf
CCC(=O)c1ccc(CCCCCC(=O)O)s1	-7.0	5.0	99.5	11.6	1.26	1.5	·
CN(C)CCCN1C(=O)C2CCc3[nH]c4ccccc4c3C2C1=O (centres undefined)	9.7	-4.6	84.2	2.0	1.04	0.7	·
CCN(CC)CCn1c(SCC(=O)Nc2cccc(OC)c2)nc2c(sc3ccccc32)c1=O	-11.6	-5.5	99.6	-1.8	0.95	11.8*	4.7
COc1ccc(-c2nnn(CC(=O)N(CCCN3CCOCC3)C(C(=O)NC3CCCC3)c3ccco3)n2)cc1 (centres undefined)	7.4	-4.1	95.7	-7.9	1.28	-2.5	·
Cc1cccc(-n2c(SCC(=O)O)nc3sc4c(c3c2=O)CCC4)c1	5.0	3.3	·	·	·	13.1*	-0.3
O=C(Nc1cc(S(=O)(=O)N2CCCC2)ccc1OCC(F)(F)F)c1ccccc1F	2.2	4.8	96.5	-14.7	1.01	13.1*	3.0
O=C(NCC1CCCO1)C1CCCN1C(=O)Nc1ccc(Cl)cc1 (centres undefined)	-3.6	5.0	105.2	29.4	1.1	6.0	·
COc1cccc(C2Cc3ccccc3C(=O)O2)c1 (centres undefined)	7.1	4.1	102.6	-9.6	1.27	-2.4	·
CC(C)Cn1c(N)c(C(=O)COC(=O)c2ccc([N+](=O)[O-])o2)c(=O)n(C)c1=O	-7.5	3.7	92.1	2.8	1.48	15.7*	3.1
COc1ccc(C(=O)Nc2nc3c(s2)Cc2cc(OC)ccc2-3)cc1	-0.4	2.9	103.7	6.5	0.9	-1.8	·
Cc1cccc(C(=O)NC2=NCCS2)c1	-21.9	1.1	112.2	138.9*	3.32*	33.0*	1.4
CCCN(CCC)CCNC(=O)CCC(=O)Nc1ccc2nc(N3CCN(C)CC3)cc(C)c2c1	-6.9	1.9	98.9	9.0	1.44	-1.6	·
CCOC(=O)N1CCN(C(=O)CCCCn2c(=S)[nH]c3ccsc3c2=O)CC1	-1.1	-1.4	75.4	24.6	0.88	13.1*	1.1
C#CCSc1ncc(-c2ccccc2)cn1	-0.5	-2.4	112.3	13.2	1.86	2.2	·
Cc1ccc(NC(=S)N/N=C/c2cccn2Cc2ccccc2F)cc1	·	-5.5	·	·	·	19.2*	1.4
COc1ccccc1N1CCN(CC(O)COc2ccc3c(C)cc(=O)oc3c2)CC1 (centres undefined)	-11.5	-8.9	98.0	-6.4	0.94	16.7*	-0.4
CCN(CC)C(=O)CSCc1cnn(-c2ccccc2)c1-n1cccc1	-22.0	-0.3	93.7	13.7	0.94	15.8*	1.4
COc1ccc(NC(=O)CN2CCC(NC(=O)C3CCCCC3)CC2)cc1	-15.7	3.0	105.3	1.2	1.18	14.8*	0.6
COc1ccc(-n2nnnc2SCC(=O)Nc2nnn(C)n2)cc1	-9.9	1.6	97.7	15.2	1.1	10.9*	-1.9
CNC(=O)c1ccc(OCc2ccccc2)c(OC)c1	-25.1	2.3	102.3	16.4	1.4	-1.9	·
COC(=O)c1cc(NC(=O)c2cc(-c3ccc(OC)cc3)oc2C(F)(F)F)ccc1N1CCOCC1	-20.9	-6.8	·	·	·	11.6*	1.9

Assay outcomes: PubChem BioAssay, several laboratories
